Laboratory results reported in ChEMBL document CHEMBL1150874, “Antiviral phenylpropanoid glycosides from the medicinal plant Markhamia lutea” (J Nat Prod, 1998).
≈ marks a conversion by molar mass, not a printed value.

How the values were obtained:
[1] = Selectivity index, ratio of EC50 for RSV long by cytopathic effect over IC50 for human Hep2 cells; assay type: functional, HEp-2
[2] = Cytotoxicity against RSV long infected human Hep2 cells after 3 days; assay type: cell-based; conditions: HEp-2, 72 h
[3] = system: Respiratory syncytial virus; test: Antiviral activity against RSV long infected in human Hep2 cells assessed as virus-induced cytopathic effect after 3 days; assay type: functional, organism-based; conditions: HEp-2, 72 h
[4] = system: Respiratory syncytial virus; test: Antiviral activity against RSV infected in human Hep2 cells assessed as virus-induced cytopathic effect administered 3 hrs postinfection; assay type: functional, organism-based; conditions: HEp-2, 3 h
Procedure, shortened: (§1)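 RSV (Long, CPE) in Hep-2 cells, seeded the day before at 10 000 cells/well in high-glucose DMEM with 2% or 10% heat-inactivated FBS. Virus (3000 PFU) or medium alone was adsorbed for 3 h at 37 °C, then 3-fold dilutions were added (eight concentrations, 830-0.38 or […] final). Incubation was 3 days at 37 °C, then neutral red stain. EC50 and IC50 were in µg/mL; SI = IC50/EC50.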

[5] = system: Respiratory syncytial virus; test: Antiviral activity against RSV A-2 infected in human Hep2 cells after 3 days by plaque neutralization assay; assay type: functional, organism-based; conditions: HEp-2, 72 h
[6] = Cytotoxicity against human Hep2 cells administered 3 hrs postinfection; assay type: cell-based; conditions: HEp-2, 3 h; procedure, shortened: as §1
[7] = Cytotoxicity against HSV2 infected human Hep2 cells after 3 days; assay type: cell-based; conditions: HEp-2, 72 h
[8] = Cytotoxicity against mCMV RM-461 infected human Hep2 cells after 3 days; assay type: cell-based; conditions: HEp-2, 72 h
[9] = Selectivity index, […] for human Hep2 cells administered 3 hrs after infection; assay type: functional, HEp-2; procedure, shortened: as §1
[10] = Selectivity index, ratio of EC50 for HSV2 by cytopathic effect over IC50 for human Hep2 cells; assay type: functional, HEp-2
[11] = Cytotoxicity against HSV1 infected human Hep2 cells after 3 days; assay type: cell-based; conditions: HEp-2, 72 h
Human alphaherpesvirus 2 = test: Antiviral activity against HSV2 infected in human Hep2 cells assessed as virus-induced cytopathic effect after 3 days; assay type: functional, organism-based; conditions: Human alphaherpesvirus 2, HEp-2, 72 h
Human alphaherpesvirus 1 = test: Antiviral activity against HSV1 infected in human Hep2 cells assessed as virus-induced cytopathic effect after 3 days; assay type: functional, organism-based; conditions: Human alphaherpesvirus 1, HEp-2, 72 h
[12] = Selectivity index, ratio of EC50 for HSV1 by cytopathic effect over IC50 for human Hep2 cells; assay type: functional, HEp-2
Murine cytomegalovirus = test: Antiviral activity against mCMV RM461 infected in human Hep2 cells assessed as virus-induced cytopathic effect after 3 days; conditions: HEp-2, 72 h
[13] = Selectivity index, ratio of EC50 for mCMV RM461 by cytopathic effect over IC50 for human Hep2 cells; assay type: functional, HEp-2
[14] = Cytotoxicity against VZV 3CV-1 infected human Hep2 cells after 3 days; assay type: cell-based; conditions: HEp-2, 72 h
Human alphaherpesvirus 3 = test: Antiviral activity against VZV 3CV-1 infected in human Hep2 cells after 3 days by plaque neutralization assay; assay type: functional, organism-based; conditions: Human alphaherpesvirus 3, HEp-2, 72 h
[15] = Cytotoxicity against RSV A-2 infected human Hep2 cells after 3 days; assay type: cell-based; conditions: HEp-2, 72 h
[16] = Selectivity index, […] for human Hep2 cells; assay type: functional, HEp-2

CC(=O)O[C@@H]1[C@@H](OC(C)=O)[C@H](C)O[C@@H](O[C@@H]2[C@@H](OC(C)=O)[C@H](OCCc3ccc(O)c(O)c3)O[C@H](COC(=O)/C=C/c3ccc(O)c(O)c3)[C@H]2OC(C)=O)[C@@H]1OC(C)=O
Ratio IC50/EC50 [1]: 8.2 | IC50 ([2]; read-out: IC50): 15.9 µg/mL (≈ 19 µM) | EC50 [3]: 1.93 µg/mL (≈ 2.31 µM)

CC(=O)OC[C@H]1O[C@@H](OCCc2ccc(O)c(O)c2)[C@H](OC(C)=O)[C@@H](O[C@@H]2O[C@@H](C)[C@H](OC(C)=O)[C@@H](OC(C)=O)[C@H]2OC(C)=O)[C@@H]1OC(=O)/C=C/c1ccc(O)c(O)c1
Ratio IC50/EC50 [1]: 4.4 | IC50 ([2]; read-out: IC50): 26.2 µg/mL (≈ 31.4 µM) | EC50 [3]: 5.87 µg/mL (≈ 7.03 µM)

C[C@@H]1O[C@@H](O[C@@H]2[C@@H](O)[C@H](OCCc3ccc(O)c(O)c3)O[C@H](CO)[C@H]2OC(=O)/C=C/c2ccc(O)c(O)c2)[C@H](O)[C@H](O)[C@H]1O [ACETOSIDE]
EC50 [4]: 0.26 µg/mL (≈ 0.416 µM) | Ratio IC50/EC50 [1]: 85 | EC50 [5]: 9.7 µg/mL (≈ 15.5 µM) | IC50 [6]: 108 µg/mL (≈ 173 µM) | IC50 [7]: 71 µg/mL (≈ 114 µM) | IC50 [8]: 44 µg/mL (≈ 70.4 µM) | IC50 [2]: 76.9 µg/mL (≈ 123 µM) | Ratio IC50/EC50 [9]: 415 | EC50 [3]: 0.8 µg/mL (≈ 1.28 µM)

Nc1nc2c(ncn2COCCO)c(=O)[nH]1 [ACYCLOVIR]
Ratio IC50/EC50 [10]: >4.3 | IC50 [7]: > 10 µg/mL | IC50 [11]: > 67 µg/mL | EC50 (Human alphaherpesvirus 2): 2.3 µg/mL (≈ 10.2 µM) | EC50 (Human alphaherpesvirus 1): 0.26 µg/mL (≈ 1.15 µM) | Ratio IC50/EC50 [12]: >250

Nc1nc2c(ncn2COC(CO)CO)c(=O)[nH]1 [GANCICLOVIR]
EC50 (Murine cytomegalovirus): 5 µg/mL (≈ 19.6 µM) | Ratio IC50/EC50 [13]: >20 | IC50 [8]: > 100 µg/mL | IC50 [14]: 840 µg/mL (≈ 3290 µM) | EC50 (Human alphaherpesvirus 3): 26.7 µg/mL (≈ 105 µM)

C[C@@H]1O[C@@H](O[C@@H]2[C@@H](O)[C@H](OCCc3ccc(O)c(O)c3)O[C@H](COC(=O)/C=C/c3ccc(O)c(O)c3)[C@H]2O)[C@H](O)[C@H](O)[C@H]1O [ISOACTEOSIDE]
EC50 [4]: 0.17 µg/mL (≈ 0.272 µM) | Ratio IC50/EC50 [1]: 84 | EC50 [5]: 1.1 µg/mL (≈ 1.76 µM) | IC50 [6]: 125 µg/mL (≈ 200 µM) | IC50 [7]: 27 µg/mL (≈ 43.2 µM) | IC50 [11]: 30 µg/mL (≈ 48 µM) | IC50 [8]: 89 µg/mL (≈ 142 µM) | IC50 [14]: 75 µg/mL (≈ 120 µM) | IC50 ([2]; read-out: IC50): 51.4 µg/mL (≈ 82.3 µM) | Ratio IC50/EC50 [9]: 735 | EC50 [3]: 0.62 µg/mL (≈ 0.993 µM)

CC(=O)Oc1ccc(/C=C/C(=O)OC[C@H]2O[C@@H](OCCc3ccc(OC(C)=O)c(OC(C)=O)c3)[C@H](OC(C)=O)[C@@H](O[C@@H]3O[C@@H](C)[C@H](OC(C)=O)[C@@H](OC(C)=O)[C@H]3OC(C)=O)[C@@H]2OC(C)=O)cc1OC(C)=O [ISOVERBASCOSIDE NOAACETATE]
Ratio IC50/EC50 [1]: 3.3 | IC50 ([2]; read-out: IC50): 11.2 µg/mL (≈ 11.2 µM) | EC50 [3]: 3.4 µg/mL (≈ 3.39 µM)

CC(=O)OC[C@H]1O[C@@H](OCCc2ccc(O)c(O)c2)[C@H](O[C@@H]2OC[C@](O)(CO)[C@@H]2O)[C@@H](O[C@@H]2O[C@@H](C)[C@H](O)[C@@H](O)[C@H]2O)[C@@H]1OC(=O)/C=C/c1ccc(O)c(O)c1 [LUTEOSIDE A]
EC50 [4]: 11 µg/mL (≈ 13.8 µM) | Ratio IC50/EC50 [1]: 89 | IC50 [6]: 180 µg/mL (≈ 225 µM) | IC50 ([2]; read-out: IC50): 77 µg/mL (≈ 96.4 µM) | Ratio IC50/EC50 [9]: 16 | EC50 [3]: 0.87 µg/mL (≈ 1.09 µM)

C[C@@H]1O[C@@H](O[C@H]2[C@H](O)[C@@H](COC(=O)/C=C/c3ccc(O)c(O)c3)O[C@@H](OCCc3ccc(O)c(O)c3)[C@@H]2O[C@@H]2OC[C@](O)(CO)[C@@H]2O)[C@H](O)[C@H](O)[C@H]1O [LUTEOSIDE B]
EC50 [4]: 0.23 µg/mL (≈ 0.304 µM) | Ratio IC50/EC50 [1]: >19 | IC50 [6]: 180 µg/mL (≈ 238 µM) | IC50 [7]: 90 µg/mL (≈ 119 µM) | IC50 [11]: 93 µg/mL (≈ 123 µM) | IC50 ([2]; read-out: IC50): > 67 µg/mL | Ratio IC50/EC50 [9]: 780 | EC50 [3]: 3.4 µg/mL (≈ 4.49 µM)

COc1cc(/C=C/C(=O)OC[C@H]2O[C@@H](OCCc3ccc(O)c(O)c3)[C@H](O[C@@H]3OC[C@](O)(CO)[C@@H]3O)[C@@H](O[C@@H]3O[C@@H](C)[C@H](O)[C@@H](O)[C@H]3O)[C@@H]2O)ccc1O [LUTEOSIDE C]
EC50 [4]: 12 µg/mL (≈ 15.6 µM) | Ratio IC50/EC50 [1]: 12 | IC50 [6]: > 330 µg/mL | IC50 ([2]; read-out: IC50): 189 µg/mL (≈ 245 µM) | Ratio IC50/EC50 [9]: >28 | EC50 [3]: 15.5 µg/mL (≈ 20.1 µM)

NC(=O)c1ncn([C@@H]2O[C@H](CO)[C@@H](O)[C@H]2O)n1 [RIBAVIRIN]
EC50 [4]: 2.3 µg/mL (≈ 9.42 µM) | Ratio IC50/EC50 [1]: 19 | EC50 [5]: 2.2 µg/mL (≈ 9.01 µM) | IC50 [6]: 25 µg/mL (≈ 102 µM) | IC50 [15]: 25 µg/mL (≈ 102 µM) | IC50 ([2]; read-out: IC50): 35 µg/mL (≈ 143 µM) | Ratio IC50/EC50 [9]: 10.8 | Ratio IC50/EC50 [16]: 11 | EC50 [3]: 1.8 µg/mL (≈ 7.37 µM)

CC(=O)OC[C@H]1O[C@@H](OCCc2ccc(OC(C)=O)c(OC(C)=O)c2)[C@H](OC(C)=O)[C@@H](O[C@@H]2O[C@@H](C)[C@H](OC(C)=O)[C@@H](OC(C)=O)[C@H]2OC(C)=O)[C@@H]1OC(=O)/C=C/c1ccc(OC(C)=O)c(OC(C)=O)c1 [VERBASCOSIDE NONAACETATE]
IC50 ([2]; read-out: IC50): 33.7 µg/mL (≈ 33.6 µM)
